Experimental data as given in ChEMBL document CHEMBL5506013, “Mitochondria-Selective Dicationic Small-Molecule Ligand Targeting G-Quadruplex Structures for Human Colorectal Cancer Therapy” (J Med Chem, 2024).
Calls of active or inactive are those of the source. No cut-off for these calls is given here.

Columns and labels:
Quadruplex DNA [1] = assay: Binding affinity to mito 78 G4 DNA (unknown origin) assessed as dissociation constant measured upto 450 secs by surface plasmon resonance assay; assay type: nucleic-acid assay
HFF-1 [2] = assay: Downregulation of ND2 mRNA level in human HFF-1 cells at 0 to 4 uM measured after 48 hrs by qRT-PCR analysis; assay type: functional, cell-based; conditions: dose 0-4 µM
HFF-1 [3] = assay: Downregulation of ND1 gene expression in human HFF-1 cells at 0 to 4 uM measured after 48 hrs by q-PCR analysis; assay type: functional, cell-based; conditions: dose 0-4 µM
Quadruplex DNA [4] = assay: Binding affinity to Mito 81 G4 DNA (unknown origin) assessed as increase in CD signal at 5 uM at 265 nM by circular dichroism spectroscopic analysis; assay type: nucleic-acid assay
DNA [5] = assay: Binding affinity to SS19 DNA (non-G4 DNA) (unknown origin) assessed as increase in fluorescence intensity by fluorescence spectrophotometric analysis; assay type: nucleic-acid assay
Method in brief: (§1)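 Oligonucleotides were pre-annealed at 95 °C for 10 min, then cooled slowly. Ligand (5 uM) was mixed with 20 uM DNA in buffer. Emission was collected over 550–800 nm, and enhancement was taken at 650 nm as F/F0.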

Quadruplex DNA [6] = assay: Binding affinity to mito 0.5-16 G4 DNA (unknown origin) assessed as dissociation constant measured upto 150 secs by isothermal titration calorimetry assay; assay type: nucleic-acid assay
HCT-116 [7] = assay: Induction of cell senescence in human HCT-116 cells assessed by increase SA-beta-Gal positive cells at upto 4 uM measured after 72 hrs by SA-bet-gal assay
[8] = Toxicity in BALB/c nude mouse assessed as effect on liver at 5 mg/kg, iv measured after 16 hrs post injection by H and E staining based analysis; assay type: organism-based; conditions: in vivo
Quadruplex DNA [9] = assay: Binding affinity to mito 29 G4 DNA (unknown origin) assessed as increase in fluorescence intensity by fluorescence spectrophotometric analysis; assay type: nucleic-acid assay; method in brief: as §1
HCT-116 [10] = assay: Induction of ROS production in human HCT-116 cells assessed as upregulation of ROS level measured after 48 hrs by mito-sox staining based analysis; assay type: functional, cell-based; conditions: dose <= 4.0 µM
DNA [11] = assay: Binding affinity to HP19 DNA (non-G4 DNA) (unknown origin) assessed as dissociation constant measured upto 150 secs by isothermal titration calorimetry assay; assay type: nucleic-acid assay
Quadruplex DNA [12] = assay: Binding affinity to mito 81 G4 DNA (unknown origin) assessed as increase in fluorescence intensity by fluorescence spectrophotometric analysis; assay type: nucleic-acid assay
Method in brief: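 Fluorescence titration in buffer. Ligand at 5 uM mixed with 20 uM pre-annealed DNA (95 °C for 10 min, slow cooling). Emission collected at 550-800 nm and monitored at 650 nm. Result reported as fold enhancement F/F0 over ligand alone.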

HCT-116 [13] = assay: Induction of apoptosis in human HCT-116 cells measured after 72 hrs by annexin V-BUV396 and 7-AAD staining based flow cytometry analysis; assay type: functional, cell-based; conditions: dose <= 4.0 µM
Method in brief: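 HCT116 cells treated at 0-4 uM for 72 h, stained with Annexin V-BUV396 and 7-AAD, and the apoptotic fraction quantified by flow cytometry.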

DNA [14] = assay: Binding affinity to SS19 DNA (non-G4 DNA) (unknown origin) assessed as dissociation constant measured upto 150 secs by isothermal titration calorimetry assay; assay type: nucleic-acid assay
Quadruplex DNA [15] = assay: Binding affinity to Mito 78 G4 DNA (unknown origin) assessed as increase in CD signal at 5 uM at 290 nMby circular dichroism spectroscopic analysis; assay type: nucleic-acid assay
HCT-116 [16] = assay: Downregulation of CYTB protein level in human HCT-116 cells at upto 4 uM incubated for 48 hrs by Western blot analysis; assay type: functional, cell-based
HCT-116 [17] = assay: Inhibition of cell migration in human HCT-116 cells at upto 4 uM measured after 72 hrs by transwell assay relative to control; assay type: functional; conditions: up to 4 µM
Method in brief: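 Transwell migration of HCT116 cells treated for 72 h at 0, 1, 2 or 4 uM, imaged at 100x and quantified; mean ± SD.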

DNA [18] = assay: Binding affinity to HP19 DNA (non-G4 DNA) (unknown origin) assessed as dissociation constant measured upto 450 secs by surface plasmon resonance assay; assay type: nucleic-acid assay
Method in brief: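 Surface plasmon resonance in buffer at 25 °C. Four G4-mtDNAs (Mito 78, Mito 55, Mito 29, Mito 0.5-16) and the hairpin HP19 served as substrates. Kd was derived from the sensorgrams.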

Quadruplex DNA [19] = assay: Binding affinity to mito 0.5-15 G4 DNA (unknown origin) assessed as increase in fluorescence intensity by fluorescence spectrophotometric analysis; assay type: nucleic-acid assay; method in brief: as §1
[20] = Toxicity in BALB/c nude mouse assessed as effect on lung at 5 mg/kg, iv measured after 16 hrs post injection by H and E staining based analysis; assay type: organism-based; conditions: in vivo
DNA [21] = assay: Binding affinity to HP19 DNA (non-G4 DNA) (unknown origin) assessed as change in melting temperature at 5 uM by circular dichroism spectroscopic analysis; assay type: nucleic-acid assay
DNA [22] = assay: Binding affinity to HP19 DNA (non-G4 DNA) (unknown origin) assessed as increase in fluorescence intensity by fluorescence spectrophotometric analysis; assay type: nucleic-acid assay; method in brief: as §1
HCT-116 [23] = assay: Induction of DNA damage in human HCT-116 assessed as increase in tail length at upto 4 uM incubated for 72 hrs in presence of MitoTEMPO by comet assay; assay type: functional, cell-based
[24] = Drug localization in human HCT-116 cells transfected with Cy5-HP19 non G4 DNA at 4 uM incubated for 1 hr by hoechst33342 staining based analysis; assay type: ADME, cell-based; conditions: hct-116, 1 h
Method in brief: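 HCT116 cells transfected with Cy5-labelled DNA (excitation 635 nm) for 24 h. Ligand 4 uM added for 1 h, then Hoechst33342 1 uM for 30 min. Colocalization of ligand with Cy5 quantified by Pearson r from confocal images.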

HCT-116 [25] = assay: Induction of mitochondrial dysfunction in human HCT-116 cells assessed as decrease in extracellular acidification rate at upto 4 uM incubated for 3 hrs by Seahorse XFe24 analyzer; assay type: functional, cell-based
Method in brief: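 Seahorse Mito-stress and glycolysis stress tests on HCT116 cells treated with ligand for 3 h. Oxygen consumption rate and extracellular acidification rate recorded.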

[26] = Drug localization in human HCT-116 cells overexpressing twinkle helicase by measuring red foci at 4 uM incubated for 1 hr by hoechst33342 staining based analysis; assay type: ADME, cell-based; conditions: hct-116, 1 h
[27] = Drug localization in mitochondria of living human HCT-116 cells assessed as colocalization at 4 uM incubated for 1 hr by Mito-tracker deep red staining based analysis; assay type: ADME; conditions: hct-116, 1 h
Quadruplex DNA [28] = assay: Binding affinity to Mito 0.5-16 G4 DNA (unknown origin) assessed as increase in CD signal at 5 uM at 290 nM by circular dichroism spectroscopic analysis; assay type: nucleic-acid assay
Quadruplex DNA [29] = assay: Binding affinity to mito 0.5-16 G4 DNA (unknown origin) assessed as increase in fluorescence intensity by fluorescence spectrophotometric analysis; assay type: nucleic-acid assay; method in brief: as §1
[30] = Drug localization in mitochondria of human HCT-116 cells at upto 4 uM incubated for 1 hrs by mito-tracker deep red staining based live cell imaging analysis; assay type: ADME; conditions: hct-116, 1 h
HCT-116 [31] = assay: Induction of DNA damage in human HCT-116 assessed as increase in gammaH2AX level at upto 4 uM incubated for 72 hrs in presence of MitoTEMPOL by Western blot analysis; assay type: functional, cell-based

## C(=C\c1ccc2ccccc2[n+]1CCCCCCCC[n+]1c(/C=C/c2ccc(N3CCCCC3)cc2)ccc2ccccc21)/c1ccc(N2CCCCC2)cc1.[I-].[I-]
Quadruplex DNA [1]
  Kd: 0.04 µM
HFF-1 [2]
  Activity: Active
HFF-1 [3]
  Activity: inactive
Quadruplex DNA [4]
  Activity: Active
DNA [5]
  Activity: inactive
Quadruplex DNA [6]
  Kd: 0.06 µM
HCT-116 [7]
  Activity: Active
[8]
  Activity: Non-Toxic
Quadruplex DNA [9]
  Activity: Active
HCT-116 [10]
  Activity: Dose-Dependent Effect
DNA [11]
  Kd: > 4.7 µM
Quadruplex DNA [12]
  Activity: Active
HCT-116 [13]
  Activity: Dose-Dependent Effect
DNA [14]
  Kd: > 4.7 µM
Quadruplex DNA [15]
  Activity: Active
HCT-116 [16]
  Activity: Active
HCT-116 [17]
  inhibition (INH): 40%
DNA [18]
  Kd: > 2 µM
Quadruplex DNA [19]
  Activity: Active
[20]
  Activity: Non-Toxic
DNA [21]
  ΔTm: 0.5 °C
DNA [22]
  Activity: inactive
HCT-116 [23]
  Activity: inactive
[24]
  Drug uptake: Not Active
HCT-116 [25]
  Activity: Active
[26]
  Drug uptake: Active
[27]
  Drug uptake: Active
Quadruplex DNA [28]
  Activity: Active
Quadruplex DNA [29]
  Activity: Active
[30]
  Drug uptake: Active
HCT-116 [31]
  Activity: inactive
